The record followed here is ChEMBL document CHEMBL1142537, “Spirocyclic benzopyran-based derivatives as new anti-ischemic activators of mitochondrial ATP-sensitive potassium channel” (J Med Chem, 2008).

Each structure is given as a SMILES string. Activity calls are given as the source filed them. The calls are words filed in the database; no cut-off is given here.

Assay [1] relates to Aorta. The assay is described as follows: Vasorelaxation activity in Wistar rat thoracic aortic ring assessed as inhibition of KCl-induced contraction at 100 uM relative to KCl. It counts as functional. Put shortly:
(§1)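 Endothelium-denuded rat aortic rings recorded isometrically, equilibrated 60 min. Denudation checked with ACh (10 µM) on KCl (20 mM) tone; rings relaxing ≥10% discarded. Rings contracted with 20 mM KCl, then given 3-fold cumulative concentrations from 10 nM to 100 µM.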

The test system of assay [2] is Rattus norvegicus. The assay is described as follows: Cardioprotective activity in Langendorff perfused Wistar rat assessed as rate pressure product at 40 mg/kg, ip recorded after 30 mins of ischemia followed by 120 mins of reperfusion in presence of 5-hydroxydecanoic acid. It counts as functional, organism-based. Also on record: dose 40 mg/kg. Put shortly:
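In this series the mito-KATP blocker 5-hydroxydecanoic acid (10 mg/kg, in water) was given 20 min before the ip compound (40 mg/kg). The Langendorff protocol was then run: 30 min global ischemia, 120 min reperfusion. RPP at 120 min expressed as % of preischemic value.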

Assay [3] deals with Rattus norvegicus. The assay is described as follows: Cardioprotective activity in Langendorff perfused Wistar rat assessed as rate pressure product at 40 mg/kg, ip recorded after 30 mins of global ischemia followed by 120 mins of reperfusion. The following applies: route intraperitoneal. The format is functional. Put shortly:
(§2)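 Adult male Wistar rats (260-350 g) given the compound ip in DMSO (40 mg/kg; cromakalim 1 mg/kg), then after 2 h anaesthetised with pentobarbital (100 mg/kg ip) and heparinized (100 UI ip). Hearts on Langendorff apparatus with an LV balloon (end-diastolic 5-10 mmHg). 30 min equilibration, 30 min global no-flow ischemia, 120 min reperfusion. RPP at 120 min expressed as % of preischemic RPP.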

Assay [4] has as its system Rattus norvegicus. The assay is described as follows: Antiischemic activity in Langendorff perfused Wistar rat assessed as ratio of ischemic area to total area at 40 mg/kg, ip. It counts as functional. The following applies: route intraperitoneal.
For assay [5], the system named is Aorta. The assay is described as follows: Vasorelaxation activity in Wistar rat thoracic aortic ring assessed as inhibition of KCl-induced contraction. The format is functional, tissue-based. The method in brief: as §1
Assay [6] relates to Rattus norvegicus. The assay is described as follows: Hypotensive activity in normotensive Wistar rat assessed as systolic blood pressure at 1 mg/kg, ip after 90 mins. The following applies: Artery. Also on record: dose 1 mg/kg. It counts as functional, organism-based. The method in brief: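 Male 10-week-old normotensive Wistar rats (250 g), heparinized (100 UI ip) and anaesthetised with pentobarbital (60 mg/kg). Tail warmed 20 min under IR lamp, basal systolic pressure taken by tail-cuff. Cromakalim given ip at 1 mg/kg, groups of five. Systolic pressure recorded every 30 min for 90 min, as % of basal.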

Assay [7] deals with Rattus norvegicus. The assay is described as follows: Cardioprotective activity in Langendorff perfused Wistar rat assessed as rate pressure product at 1 mg/kg, ip recorded after 30 mins of global ischemia followed by 120 mins of reperfusion. It counts as functional. The following applies: route intraperitoneal. The method in brief:
as §2

`CC(=O)Nc1ccc(CN2CCOC3(C2)CC(C)(C)Oc2ccccc23)cc1` (racemic): the Emax at 100 µM in assay [1] was found to be 76.6%.

Consider `CC(=O)Nc1ccc(CN2CC3(CC(C)(C)Oc4ccc(Br)cc43)OCC2=O)cc1` (racemic), for which the Emax at 100 µM in assay [1] turned out to be 69.7%.

On to `CC1(C)CC2(CN(Cc3ccc(NS(C)(=O)=O)cc3)C(=O)CO2)c2cc(Br)ccc2O1` (racemic), for which the maximal response (Emax) at 100 µM in assay [1] came out at 86.8%. The outcome in assay [2] was inactive.

`CC(=O)Nc1ccc(CN2CC3(CC(C)(C)Oc4ccccc43)OCC2=O)cc1` (racemic): the maximum response (Emax) at 100 µM in assay [1] was found to be 56.5%. Moreover, the outcome in assay [2] was inactive.

`CC(=O)Nc1ccc(CN2CCOC3(C2)CC(C)(C)Oc2ccc(Br)cc23)cc1` (racemic): the Emax at 100 µM in assay [1] is 99.8%.

As to `CC1(C)CC2(CN(Cc3ccc(NS(C)(=O)=O)cc3)CCO2)c2cc(Br)ccc2O1` (racemic), the Emax at 100 µM in assay [1] is 98.1%. Further, the result in assay [2] was inactive.

As for `COc1ccccc1CN1CC2(CC(C)(C)Oc3ccccc32)OCC1=O` (racemic), in assay [3], the Activity came out at 36%. For the same compound, the Ratio in assay [4] came out at 25%.

Turning to `CC1(C)CC2(CN(Cc3ccccc3)C(=O)CO2)c2cc(Br)ccc2O1` (racemic), the IC50 in assay [5] was 14.5 µM. Besides, the maximal response (Emax) at 100 µM in assay [1] worked out at 65.8%. Also, in assay [3], the Activity came to 37%. In addition, in assay [4], the Ratio is 43%.

As for `COc1cccc(CN2CCOC3(C2)CC(C)(C)Oc2ccc(Br)cc23)c1` (racemic), the Activity in assay [3] is recorded as 42%. The Ratio in assay [4] is on record as 29%.

As for `CC1(C)CC2(CN(Cc3ccccc3)CCO2)c2cc(Br)ccc2O1` (racemic), in assay [3], the Activity stood at 42%. In assay [4], the Ratio turned out to be 31%.

With `CC1(C)CC2(CN(Cc3ccc(N)cc3)C(=O)CO2)c2cc(Br)ccc2O1` (racemic), in assay [3], the Activity amounted to 52%. Besides, in assay [4], the Ratio turned out to be 22%.

Consider `Cc1ccc(CN2CC3(CC(C)(C)Oc4ccc(Br)cc43)OCC2=O)cc1` (racemic), for which the Activity in assay [3] worked out at 38%. In assay [4], the Ratio is on record as 22%.

For `CC1(C)CC2(CN(Cc3ccc(C(F)(F)F)cc3)C(=O)CO2)c2cc(Br)ccc2O1` (racemic), in assay [3], the Activity was 47%. For the same compound, the Ratio in assay [4] is listed as 42%.

As for `COc1ccc(CN2CCOC3(C2)CC(C)(C)Oc2ccc(Br)cc23)cc1` (racemic), the concentration for half-maximal inhibition (IC50) in assay [5] was 34.7 µM. Besides, in assay [1], the Emax at 100 µM is 61.6%. For the same compound, the Activity in assay [3] was determined as 60%. Moreover, in assay [4], the Ratio worked out at 10%.

In the case of `CC1(C)CC2(CN(Cc3ccc(Br)cc3)C(=O)CO2)c2ccccc2O1` (racemic), the IC50 in assay [5] is 4.9 µM. Besides, the Emax at 100 µM in assay [1] is 89.2%. In addition, in assay [3], the Activity was 80%. Further, in assay [4], the Ratio amounted to 23%.

Take `COc1ccc(CN2CC3(CC(C)(C)Oc4ccc(Br)cc43)OCC2=O)cc1` (racemic): the IC50 in assay [5] is 3.02 µM. Moreover, in assay [1], the maximal response (Emax) at 100 µM is 91.8%. For the same compound, the Activity in assay [3] worked out at 76%. The Ratio in assay [4] turned out to be 16%.

On to `COc1ccccc1CN1CC2(CC(C)(C)Oc3ccc(Br)cc32)OCC1=O` (racemic), for which the Activity in assay [3] is on record as 42%. In addition, in assay [4], the Ratio is on record as 28%.

`CC1(C)CC2(CN(Cc3ccc(C(F)(F)F)cc3)CCO2)c2cc(Br)ccc2O1` (racemic): the IC50 in assay [5] was 17.8 µM. Moreover, the Emax at 100 µM in assay [1] came to 57.8%. The Activity in assay [3] is reported as 84%. Besides, in assay [4], the Ratio is 5%.

Consider `CC1(C)CC2(CN(Cc3ccc(Br)cc3)CCO2)c2cc(Br)ccc2O1` (racemic), for which the Activity in assay [3] is recorded as 53%. In addition, the Ratio in assay [4] is 16%.

For the compound `CC1(C)CC2(CN(Cc3ccc(Br)cc3)CCO2)c2ccccc2O1` (racemic), the Activity in assay [3] was 43%. Besides, in assay [4], the Ratio was found to be 35%.

As to `COc1ccccc1CN1CCOC2(C1)CC(C)(C)Oc1ccccc12` (racemic), in assay [3], the Activity is on record as 65%. The Ratio in assay [4] is on record as 34%.

For `CC1(C)CC2(CN(Cc3ccc(NS(C)(=O)=O)cc3)CCO2)c2ccccc2O1` (racemic), in assay [5], the IC50 is 15.5 µM. The Emax at 100 µM in assay [1] worked out at 80.6%. Besides, in assay [3], the Activity was found to be 23%. The Ratio in assay [4] is on record as 35%.

Consider `CC1(C)CC2(CN(Cc3ccc(N)cc3)C(=O)CO2)c2ccccc2O1` (racemic), for which, in assay [1], the Emax at 100 µM stood at 12.5%. Besides, the Activity in assay [3] is 53%. In assay [4], the Ratio was determined as 19%.

`CC1(C)CC2(CN(Cc3ccc(NS(C)(=O)=O)cc3)C(=O)CO2)c2ccccc2O1` (racemic): the IC50 in assay [5] is 2.95 µM. Besides, the Emax at 100 µM in assay [1] turned out to be 98%. Moreover, in assay [3], the Activity was 70%. Moreover, in assay [4], the Ratio amounted to 23%.

For `CC1(C)CC2(CN(Cc3ccccc3)CCO2)c2ccccc2O1` (racemic), the IC50 in assay [5] is 6.76 µM. In addition, the Emax at 100 µM in assay [1] was 85.9%. In addition, the result in assay [2] was inactive. In addition, the Activity in assay [3] turned out to be 77%. In addition, the Ratio in assay [4] was 18%.

As for `COc1cccc(CN2CC3(CC(C)(C)Oc4ccccc43)OCC2=O)c1` (racemic), in assay [3], the Activity stood at 29%. In addition, the Ratio in assay [4] came to 41%.

Consider `Cc1ccc(CN2CCOC3(C2)CC(C)(C)Oc2ccc(Br)cc23)cc1` (racemic), for which the Activity in assay [3] stood at 57%. Moreover, in assay [4], the Ratio is reported as 29%.

As for `COc1ccc(CN2CC3(CC(C)(C)Oc4ccccc43)OCC2=O)cc1` (racemic), the Activity in assay [3] came to 27%. Besides, the Ratio in assay [4] is on record as 29%.

Regarding `CC1(C)CC2(CN(Cc3ccc(N)cc3)CCO2)c2cc(Br)ccc2O1` (racemic), the Activity in assay [3] was determined as 30%. Besides, the Ratio in assay [4] was 39%.

As to `CC1(C)CC2(CN(Cc3ccc(Br)cc3)C(=O)CO2)c2cc(Br)ccc2O1` (racemic), the Activity in assay [3] is listed as 23%. Further, in assay [4], the Ratio was 47%.

For `COc1cccc(CN2CCOC3(C2)CC(C)(C)Oc2ccccc23)c1` (racemic), the Activity in assay [3] worked out at 38%. Also, in assay [4], the Ratio is 17%.

Consider `CC1(C)CC2(CN(Cc3ccc(C(F)(F)F)cc3)C(=O)CO2)c2ccccc2O1` (racemic), for which the IC50 in assay [5] is 7.08 µM. The Emax at 100 µM in assay [1] was found to be 101%. Further, the Activity in assay [3] was 2%. Further, the Ratio in assay [4] is 53%.

Take `COc1ccccc1CN1CCOC2(C1)CC(C)(C)Oc1ccc(Br)cc12` (racemic): in assay [3], the Activity is recorded as 59%. The Ratio in assay [4] was determined as 30%.

As to `Cc1ccc(CN2CC3(CC(C)(C)Oc4ccccc43)OCC2=O)cc1` (racemic), the Activity in assay [3] is 44%. For the same compound, in assay [4], the Ratio is listed as 23%.

`COc1cccc(CN2CC3(CC(C)(C)Oc4ccc(Br)cc43)OCC2=O)c1` (racemic): in assay [3], the Activity was 27%. Also, the Ratio in assay [4] is 29%.

In the case of `Cc1ccc(CN2CCOC3(C2)CC(C)(C)Oc2ccccc23)cc1` (racemic), the Activity in assay [3] came out at 35%. For the same compound, the Ratio in assay [4] came out at 47%.

As for `CC1(C)CC2(CN(Cc3ccc(N)cc3)CCO2)c2ccccc2O1` (racemic), in assay [5], the IC50 was 28.2 µM. In addition, the Emax at 100 µM in assay [1] was 52.3%. For the same compound, in assay [3], the Activity is on record as 58%. In assay [4], the Ratio is listed as 25%.

`CC1(C)CC2(CN(Cc3ccccc3)C(=O)CO2)c2ccccc2O1` (racemic): the IC50 in assay [5] was 28.2 µM. The Emax at 100 µM in assay [1] is 55.3%. In assay [3], the Activity is 35%. Besides, in assay [4], the Ratio was determined as 33%.

Take `CC1(C)CC2(CN(Cc3ccc(C(F)(F)F)cc3)CCO2)c2ccccc2O1` (racemic): in assay [5], the half-inhibitory concentration (IC50) is 22.9 µM. Moreover, in assay [1], the Emax at 100 µM was 59.9%. For the same compound, the Activity in assay [3] was 34%. Further, the Ratio in assay [4] is recorded as 31%.

In the case of `COc1ccc(CN2CCOC3(C2)CC(C)(C)Oc2ccccc23)cc1` (racemic), the Activity in assay [3] is given as 61%. In assay [4], the Ratio is 26%.

Regarding `CC1(C)Oc2ccc(C#N)cc2C(N2CCCC2=O)C1O` (stereo not drawn) [CROMAKALIM], in assay [6], the result was Active. Further, the Activity in assay [7] was found to be 94%. Further, the outcome in assay [2] was inactive.

In the case of `CC1=Nc2ccc(Cl)cc2S(=O)(=O)N1` [DIAZOXIDE], in assay [2], the result was inactive. For the same compound, the Ratio in assay [4] was 28%.
